Results taken from ChEMBL document CHEMBL3425480 (J Med Chem, 2015).

Legend:
Hepatitis C virus [1] = experiment: Antiviral activity in HCV 1b infected in HUH 7-lunet cells after 3 days by Dual-Glo luciferase assay; format: functional, cell-based, Hepacivirus hominis; details: genotype 1b, Huh-7, 72 h
In short: (§1)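 Multiplex replicon assay in HUH 7-lunet cells carrying a genotype 1b replicon (I389luc-ubi-neo/NS3-3′/ET) or a 2a JFH-1 replicon (2aLucNeo-25). Cells kept in DMEM with GlutaMAX, 10% non-heat-inactivated FBS, 1 mg/mL G-418 and nonessential amino acids. 1600 cells/well (384-well) given serial dilutions. After three days, Renilla luciferase read by Dual-Glo.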

[2] = biological target: Phosphatidylinositol 4-kinase type 2-alpha (Homo sapiens, UniProt Q9BTU6); experiment: Inhibition of PI4K2alpha (unknown origin) assessed as hydrolysis of ATP for 60 mins by ADP-Glo kinase assay
In short: (§2)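 ADP-Glo lipid kinase assay, 5 μL. Final enzyme: PI4K IIIβ 4 ng/μL, IIIα 2 ng/μL, IIα 2 ng/μL. Substrate PI/PS 50 μM, ATP 100 μM final. Inhibitors from 10 mM DMSO stocks. Run 60 min at 25 °C, ADP by luminescence.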

[3] = Inhibition of PI4K3beta (unknown origin) assessed as hydrolysis of ATP for 60 mins by ADP-Glo kinase assay; parameters: species or system Homo sapiens; in short: as §2
[4] = Inhibition of PI4K3alpha (unknown origin) assessed as hydrolysis of ATP for 60 mins by ADP-Glo kinase assay; parameters: species or system Homo sapiens; in short: as §2
[5] = Cytotoxicity against human HeLa cells; format: cell-based
Hepatitis C virus [6] = experiment: Antiviral activity in HCV 2a JFH1 infected in HUH 7-lunet cells after 3 days by Dual-Glo luciferase assay; format: functional, cell-based, Hepacivirus hominis; details: subtype 2a JFH1, Huh-7, 72 h; in short: as §1
Human rhinovirus sp. = experiment: Antirhinovirus activity in HRVM infected in H1-HeLa cells assessed as inhibition of virus-induced cytopathic effect after 3 days by Cell-Titer Glo viability assay; format: functional, organism-based; details: 72 h
In short: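 H1-HeLa cells in RPMI with 10% heat-inactivated FBS and antibiotics, premixed in batch with HRV1A, HRV14 and HRV16, each at 4× TCID90. Replicate 3-fold serial dilutions in DMSO transferred acoustically (384-well). Incubated three days at 33 °C. Cytopathic effect read as viability by CellTiter-Glo.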

Coxsackievirus B3 [7] = experiment: Anticoxsackie activity in CVB3 strain Nancy infected in human HeLa cells assessed as inhibition of virus-induced cytopathic effect after 4 hrs by XTT assay; format: functional, cell-based; details: Enterovirus B, 3 days, in the assay text read “after 3 days” for “after 4 hrs”
In short: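 HeLa cells seeded a day ahead (30000/well) in DMEM with L-glutamine, 2% FBS, penicillin/streptomycin. 3-fold serial compound dilutions in triplicate, 1 h preincubation, then CVB3 added at MOI 0.005 IU/cell. Incubated 3 days at 37 °C, 5% CO2. Viability by XTT over 4 h, absorbance of formazan read. EC50 by nonlinear regression of % viability vs log10 concentration.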

Coxsackievirus B3 [8] = experiment: Anticoxsackie activity in CVB3 strain Nancy infected in human HeLa cells assessed as inhibition of virus-induced cytopathic effect after 3 days by XTT assay; details: Enterovirus B

Phosphatidylinositol 4-kinase type 2-alpha, sequence (Q9BTU6 whole entry): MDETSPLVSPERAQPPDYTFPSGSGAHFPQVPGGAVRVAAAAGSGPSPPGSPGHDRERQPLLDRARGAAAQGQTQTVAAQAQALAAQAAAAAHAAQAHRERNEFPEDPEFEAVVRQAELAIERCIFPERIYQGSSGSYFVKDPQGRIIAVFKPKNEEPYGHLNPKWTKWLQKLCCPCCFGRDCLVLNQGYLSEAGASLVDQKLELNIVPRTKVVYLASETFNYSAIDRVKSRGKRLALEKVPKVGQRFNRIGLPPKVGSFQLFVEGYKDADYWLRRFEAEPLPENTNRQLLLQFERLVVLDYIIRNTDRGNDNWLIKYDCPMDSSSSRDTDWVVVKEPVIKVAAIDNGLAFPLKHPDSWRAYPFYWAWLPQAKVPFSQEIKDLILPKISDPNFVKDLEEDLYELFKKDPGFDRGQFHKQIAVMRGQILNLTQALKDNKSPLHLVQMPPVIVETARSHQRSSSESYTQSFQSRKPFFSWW

EC50 (Hepatitis C virus [1]) [nM]	IC50 [2] [nM]	IC50 [3] [nM]	IC50 [4] [nM]	EC50 (Hepatitis C virus [6]) [nM]	EC50 (Coxsackievirus B3 [8]) [nM]	Structure (SMILES)	CC50 [5] [nM]	EC50 (Human rhinovirus sp.) [nM]	EC50 (Coxsackievirus B3 [7]) [nM]
5300	> 100000	89	> 100000	13600	–	CC(=O)NCCNc1cc(Cl)nn2c(-c3ccc(F)c(C=O)c3)c(C)nc12	> 50000	24300	> 50000
1030	> 100000	70	59400	> 44000	–	COc1ccc(-c2c(C)nn3c(NCCNC(C)=O)cc(C)nc23)cc1OC	> 50000	2900	1230
960	> 100000	67	29500	> 44000	–	COc1ccc(-c2c(C)nn3c(NCCOC(C)=O)cc(C)nc23)cc1OC	> 50000	1380	860
360	> 100000	92	33700	27900	–	COc1ccc(-c2c(C)nc3c(NCCNC(C)=O)ccnn23)cc1OC	> 50000	2900	280
1030	–	–	–	> 44000	–	COc1ccc(-c2c(C)nn3c(NCCN4CCOCC4)cc(C)nc23)cc1OC	–	2500	3380
910	> 100000	120	29300	42500	1430	COc1ccc(-c2c(C)nn3c(NCCNS(C)(=O)=O)cc(C)nc23)cc1OC	> 50000	3000	–
210	> 100000	83	> 100000	26500	–	COc1ccc(-c2c(C)nc3c(N)cc(Cl)nn23)cc1OC	1750	890	23
370	> 100000	93	27500	17900	–	COc1ccc(-c2c(C)nc3c(NCCN4CCOCC4)ccnn23)cc1OC	> 50000	880	500
290	> 100000	–	82700	31800	–	COc1ccc(-c2c(C)nc3c(NCCNC(C)=O)cc(Cl)nn23)cc1OC	> 50000	1090	750
1210	> 100000	120	62100	> 44000	–	COc1ccc(-c2c(C)nn3c(NCCNC(=O)C(C)C)cc(C)nc23)cc1OC	> 50000	1620	11000

Structure (SMILES)	EC50 (Hepatitis C virus [1]) [nM]	IC50 [2] [nM]	IC50 [3] [nM]	IC50 [4] [nM]	EC50 (Hepatitis C virus [6]) [nM]	EC50 (Coxsackievirus B3 [8]) [nM]	CC50 [5] [nM]	EC50 (Human rhinovirus sp.) [nM]	EC50 (Coxsackievirus B3 [7]) [nM]
C[C@@]1(O)[C@H](O)[C@@H](CO)O[C@H]1n1ccc2c(N)ncnc21 [BETA-2'-C-METHYL-7-DEAZA-ADENOSINE]	210	–	–	–	210	–	> 50000	5100	–
